Reference: ChEMBL document CHEMBL1177703, “Design and synthesis of novel xyloketal derivatives and their vasorelaxing activities in rat thoracic aorta and angiogenic activities in zebrafish angiogenesis screen” (J Med Chem, 2010)
Where a name gives a salt, the structure may show the parent alone. The source made the active and inactive calls. No cut-off for these calls is given here.

How the values were obtained:
[1] = tested on: Aorta; assay: Vasorelaxant activity in Sprague-Dawley rat endothelium intact thoracic aortic rings assessed as inhibition of KPSS-induced contraction; type: functional, tissue-based
Procedure, shortened: (§1)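 Rat thoracic aortic rings (2-3 mm) held in Krebs bicarbonate at 37 °C, pH 7.4, gassed with 95% O2/5% CO2. Endothelium accepted as intact with >80% relaxation to 1 μM ACh after 1 μM phenylephrine, and as denuded with no ACh response. Rings precontracted with KCl (30 mM intact, 25 mM denuded). Cumulative curves 0.5-200 μM, vehicle 2% DMSO, one curve per ring; EC50 derived.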

[2] = tested on: HUVEC; assay: Cytotoxicity against HUVEC assessed as cell viability > 200 uM after 24 hrs by MTT assay; type: cell-based; settings: human
[3] = species: Danio rerio; assay: Angiogenic activity in zebrafish embryo at 100 uM after 72 hrs by microscopical analysis
[4] = tested on: HUVEC; assay: Protection against oxidatively modified low density lipoprotein-induced cell injury in HUVEC assessed as cell viability at 20 uM pretreated for 30 mins before oxLDL challenge measured after 24 hrs by MTT assay; type: functional, cell-based; settings: Homo sapiens
Procedure, shortened: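 HUVECs pretreated 30 min with 20 μM compound, then given oxLDL (150 μg/mL) or vehicle for 24 h. MTT added and absorbance read at 570 nm after 4 h. Mean ± SD, n = 6.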

[5] = tested on: Aorta; assay: Vasorelaxant activity in Sprague-Dawley rat endothelium denuded thoracic aortic rings assessed as inhibition of KCL-induced contraction; type: functional, tissue-based; procedure, shortened: as §1
[6] = tested on: HUVEC; assay: Induction of nitric oxide production in HUVEC at 20 uM after 24 hrs by griess reaction in presence of L-NAME; type: functional, cell-based; settings: Homo sapiens
Procedure, shortened: (§2)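 HUVECs preincubated 24 h with 20 μM compound, alone or together with 100 μM L-NAME. Nitrite in 100 μL medium mixed 1:1 with Griess reagent for 15 min, absorbance read at 540 nm, quantified against a NaNO2 standard curve run with each experiment. Samples in triplicate; mean ± SD, n = 6.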

[7] = tested on: HUVEC; assay: Induction of nitric oxide production in HUVEC at 20 uM after 24 hrs by griess reaction; type: functional, cell-based; settings: Homo sapiens; procedure, shortened: as §2
[8] = species: Danio rerio; assay: Angiogenic activity in zebrafish embryo after 72 hrs by microscopical analysis

SMILES	EC50 [1]	EC50 [5]	Activity [2]	Angiogenic activity [3]	Activity [4]	Activity [6]	Activity [7]	Angiogenic activity [8]
COC(=O)C(C)NC(=O)c1c(O)c2c(c3c1O[C@@]1(C)OC[C@H](C)[C@H]1C3)O[C@@]1(C)OC[C@H](C)[C@H]1C2 (stereo partly drawn)	5 µM	13 µM	Non-toxic	Active				
CC1COC2(C)Oc3cc(O)cc(O)c3CC12 (racemic)	39 µM	66 µM	Non-toxic	Active	Active			
COC1(C)CCc2c(c3c(c4c2OC(C)(OC)CC4)OC(C)(OC)CC3)O1 (stereo not drawn)	65 µM	118 µM	Non-toxic	Active				
CNC(=O)c1c(O)c2c(c3c1O[C@@]1(C)OC[C@H](C)[C@H]1C3)O[C@@]1(C)OC[C@H](C)[C@H]1C2	9 µM	15 µM	Non-toxic	Active				
CC1COC2(C)Oc3cc(O)c4c(c3CC12)OC1(C)OCC(C)C1C4 (racemic) [(+/-)-XYLOKETAL B]	19 µM	41 µM	Non-toxic	Active	Active			Dose-dependent effect
C[C@H]1CO[C@]2(C)Oc3c(c4c(c5c3C[C@@H]3[C@@H](C)CO[C@]3(C)O5)C[C@@H]3[C@@H](C)CO[C@]3(C)O4)C[C@H]12	12 µM	31 µM	Non-toxic	Active		inactive	Active	
C[C@H]1CO[C@]2(C)Oc3ccc4c(c3C[C@H]12)O[C@@]1(C)OC[C@H](C)[C@H]1C4 [DEHYDROXY XYLOKETAL B]	55 µM	72 µM	Non-toxic					
CC1COC2(C)Oc3c(c4c(c5c3CC3C(C)COC3(C)O5)CC3C(C)COC3(C)O4)CC12 (racemic)	6 µM	11 µM	Non-toxic	Active	Active			
C[C@H]1CO[C@]2(C)Oc3c(c(O)c(Cc4c(O)c5c(c6c4O[C@@]4(C)OC[C@H](C)[C@H]4C6)O[C@@]4(C)OC[C@H](C)[C@H]4C5)c4c3C[C@@H]3[C@@H](C)CO[C@]3(C)O4)C[C@H]12	87 µM	> 200 µM	Non-toxic	Active				

More lines, main results first:

EC50 [1]	EC50 [5]	SMILES	Activity [2]	Angiogenic activity [3]	Activity [4]	Activity [6]	Activity [7]	Angiogenic activity [8]
43 µM	77 µM	CCCOc1cc2c(c3c1C[C@@H]1[C@@H](C)CO[C@]1(C)O3)C[C@@H]1[C@@H](C)CO[C@]1(C)O2 [XYLOKETAL B PROPYL ETHER]	Non-toxic	Active	Active			
23 µM	22 µM	C#CCOc1cc2c(c3c1C[C@@H]1[C@@H](C)CO[C@]1(C)O3)C[C@@H]1[C@@H](C)CO[C@]1(C)O2 [XYLOKETAL B PROPARGYL ETHER]	Non-toxic	Active	Active	inactive	Active	
128 µM	> 200 µM	C[C@H]1CO[C@]2(C)Oc3cccc(O)c3C[C@H]12 [DEHYDROXY XYLOKETAL H]	Non-toxic					
> 200 µM	> 200 µM	CCCCCCOc1cc2c(c3c1C[C@@H]1[C@@H](C)CO[C@]1(C)O3)C[C@@H]1[C@@H](C)CO[C@]1(C)O2 [XYLOKETAL B HEXYL ETHER]	Non-toxic					
3 µM	10 µM	C[C@H]1CO[C@]2(C)Oc3c(c(O)c(C(N)=O)c4c3C[C@@H]3[C@@H](C)CO[C@]3(C)O4)C[C@H]12 [XYLOKETAL B FORMAMIDE]	Non-toxic	Active				
64 µM	> 200 µM	C[C@H]1CO[C@]2(C)Oc3cc(OC/C=C/c4ccccc4)c4c(c3C[C@H]12)O[C@@]1(C)OC[C@H](C)[C@H]1C4 [XYLOKETAL B CINNAMYL ETHER]	Non-toxic					
8 µM	14 µM	COC(=O)c1c(O)c2c(c3c1O[C@@]1(C)OC[C@H](C)[C@H]1C3)O[C@@]1(C)OC[C@H](C)[C@H]1C2 [XYLOKETAL B METHYL FORMATE]	Non-toxic	Active				
12 µM	11 µM	C=C=CCOc1cc2c(c3c1C[C@@H]1[C@@H](C)CO[C@]1(C)O3)C[C@@H]1[C@@H](C)CO[C@]1(C)O2 [XYLOKETAL B ALLENIC ETHER]	Non-toxic	Active	Active			
> 200 µM	> 200 µM	C[C@H]1CO[C@]2(C)Oc3c(c(O)c(C(=O)O)c4c3C[C@@H]3[C@@H](C)CO[C@]3(C)O4)C[C@H]12 [XYLOKETAL B ACID]	Non-toxic					
40 µM	52 µM	Cc1cc2c(c3c1C[C@@H]1[C@@H](C)CO[C@]1(C)O3)C[C@@H]1[C@@H](C)CO[C@]1(C)O2 [METHYL XYLOKETAL B]	Non-toxic	Active	Active	inactive	Active	
37 µM	80 µM	COc1cc(OC)c2c(c1)O[C@@]1(C)OC[C@H](C)[C@H]1C2 [XYLOKETAL H DIMETHYL ESTER]	Non-toxic					
111 µM	> 200 µM	CCCCOc1cc2c(c3c1C[C@@H]1[C@@H](C)CO[C@]1(C)O3)C[C@@H]1[C@@H](C)CO[C@]1(C)O2 [XYLOKETAL B BUTYL ETHER]	Non-toxic					
17 µM	33 µM	COc1cc2c(c3c1C[C@@H]1[C@@H](C)CO[C@]1(C)O3)C[C@@H]1[C@@H](C)CO[C@]1(C)O2 [XYLOKETAL B METHYL ETHER]	Non-toxic	Active	Active	inactive	Active	
